Laboratory results published in ChEMBL document CHEMBL1123965, “Substituted 1,3,4-thiadiazoles with anticonvulsant activity. 4. Amidines” (J Med Chem, 1988).

Key:
[1] = tested on: Mus musculus; assay: Anticonvulsant activity in mouse maximal metrazole seizure test 1 hr following p.o. administration.; type: functional; settings: po
How it was run: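 Male BKW mice (LACA origin), 18–22 g, dosed orally with compound in 2% Tween 80/distilled water (solution or suspension). Leptazol 120 mg/kg ip given 1 h after oral dose to provoke maximal seizures. ED50 with limits obtained by Bliss probit analysis.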

[2] = The dose at which 50% of the mouse fell off the rotarod; type: ADME, organism-based; settings: in vivo
How it was run: (§1)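 Male BKW mice (18–22 g), trained beforehand to stay on a 3-cm-diameter rod turning at 16 rpm; dosed po in 2% Tween 80/water and tested 1 h later. TD50 (dose at which half fall off) by probit analysis. Sedation, ataxia, loss of righting reflex and death noted by visual observation after oral dosing.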

[3] = tested on: Mus musculus; assay: Anticonvulsant activity in mouse maximal electroshock test 1 hr following p.o. administration.; type: functional; settings: po
How it was run: (§2)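 Male BKW mice (LACA origin), 18–22 g; compound dissolved or suspended in 2% Tween 80 in distilled water, given po, tested 1 h later. Corneal electrodes delivered 4-ms pulses, 50 Hz, 80 V for 0.3 s. End point was block of hind limb tonic seizure; ED50 with limits from probit analysis (Bliss computerized method).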

[4] = tested on: Mus musculus; assay: The dose at which 50% of the mouse fell off the rotarod; Sedative at 100 mg/kg; type: ADME, organism-based; design: dose 100 mg/kg; settings: in vivo; how it was run: as §1
[5] = tested on: Mus musculus; assay: Anticonvulsant activity in mice (1h after dosing, po) was determined by maximal electroshock test; type: functional; how it was run: as §2
[6] = tested on: Mus musculus; assay: The dose at which 50% of the mouse fell off the rotarod; Toxic at 200 mg/kg; type: toxicity, organism-based; design: dose 200 mg/kg; settings: in vivo; how it was run: as §1
[7] = tested on: Mus musculus; assay: The dose at which 50% of the mouse fell off the rotarod; Sedative at 142 mg/kg; type: ADME, organism-based; design: dose 142 mg/kg; settings: in vivo; how it was run: as §1
[8] = species on record: Mus musculus; assay: Lethal dose was determined; type: toxicity, organism-based; settings: in vivo
How it was run: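 Male BKW mice (LACA origin, 18–22 g) were dosed orally with compound dissolved or suspended in 2% Tween 80 in distilled water. Before anticonvulsant testing, animals were observed visually for sedation, ataxia, loss of righting reflex and death. The value is reported in the rotorod column, which was read 1 h after oral dosing.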

Structure (SMILES) | ED50 [1] | TD50 [2] | ED50 [3] | further results
CC(=N)Nc1nnc(-c2ccccc2C(F)(F)F)s1 | 19 mg/kg | ~80 mg/kg | 18 mg/kg | –
CC(=N)Nc1nnc(-c2ccccc2-c2ccccc2)s1 | – | > 100 mg/kg | – | –
CCCC/N=C(/C)Nc1nnc(-c2ccccc2C)s1 | 46 mg/kg | > 100 mg/kg | 48 mg/kg | –
CC(=N)Nc1nnc(-c2ccccc2C)s1 | 78 mg/kg | – | – | TD50 [4]: Sedative at 100 mg/kg; ED50 [5]: 200 mg/kg
CC(=N)Nc1nnc(Cc2ccccc2)s1 | 50 mg/kg | 200 mg/kg | 31 mg/kg | –
CCCC/N=C(\Nc1nnc(-c2ccccc2-c2ccccc2)s1)C(C)C | > 100 mg/kg | – | > 200 mg/kg | –
C/C(=N/Cc1ccccc1)Nc1nnc(-c2ccccc2C)s1 | 102 mg/kg | > 200 mg/kg | 86 mg/kg | –
Cc1ccccc1-c1nnc(C2=NCCN2)s1 | > 200 mg/kg | – | > 100 mg/kg | –
CCCC/N=C(/C)Nc1nnc(-c2ccccc2-c2ccccc2)s1 | 90 mg/kg | > 200 mg/kg | 121 mg/kg | –
CCCC/N=C(\N)c1nnc(-c2ccccc2C)s1 | ~142 mg/kg | – | > 200 mg/kg | TD50 [6]: Toxic at 200 mg/kg
C/C(=N\c1nnc(-c2ccccc2C)s1)N1CCOCC1 | 148 mg/kg | – | 108 mg/kg | TD50 [7]: Sedative at 142 mg/kg
c1ccc(-c2ccccc2-c2nnc(C3=NCCN3)s2)cc1 | 77 mg/kg | – | 103 mg/kg | LD30 [8]: 200 mg/kg
CCCC/N=C(/Cc1ccccc1)Nc1nnc(-c2ccccc2C(F)(F)F)s1 | > 100 mg/kg | – | > 200 mg/kg | –
N=C(Cc1ccccc1)Nc1nnc(Cc2ccccc2)s1 | 45 mg/kg | > 500 mg/kg | 86 mg/kg | –
CCCC(=N)Nc1nnc(-c2ccccc2C(F)(F)F)s1 | 60 mg/kg | 150 mg/kg | 63 mg/kg | –
Cc1ccccc1-c1nnc(/N=C/Nc2nnc(-c3ccccc3C)s2)s1 | > 200 mg/kg | – | > 200 mg/kg | –
CCN(CC)/C(C)=N/c1nnc(-c2ccccc2C)s1 | 84 mg/kg | > 200 mg/kg | 81 mg/kg | –
CCCC/N=C(/C)Nc1nnc(-c2ccccc2C(F)(F)F)s1 | 21 mg/kg | ~70 mg/kg | 33 mg/kg | –
